MLL AF4-AF9 inh: MLL-AF4/AF9 protein interaction inhibition | P42568 | inhibition, % at 10 µM | AlphaScreen, biotin-AF4 peptide binding to FLAG-AF9 | hit rate 0.47% among 350,000;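 active = every replicate reaching a set inhibition limit, whatever the replicate mean, cut at about 25% in these data; inconclusive = mean inhibition reaches that limit but some replicates miss it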
E-sel inducer: induces E-selectin expression in human endothelial cells. HUVEC E-selectin immunofluorescence imaging; normalized: neutral wells 0, TNF-alpha wells 100. activation, % at 7.58 µM. hit rate 0.37% among 260,000. AID 686992;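 active = mean E-selectin-positive cell signal at least 10% of the positive control, reached in at least 60% of replicates, without over 20% cell loss; inconclusive = no rule given, readout overlaps actives, possibly toxicity-flagged; inactive = the rest, including those meeting only one limit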
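System: HUVEC / Compound: single concentration / Signal: immunofluorescence imaging / Read-out: percent E-selectin-positive cells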
Ecoli rRNA inh: inhibits bacterial ribosomal RNA function over humanized ribosomes; E. coli WT GFP vs humanized-ribosome RFP mutants, fluorescence, 24 h; active compounds read low; DMSO median 0, no signal -100; GFP signal change (wild-type ribosome), % (no concentration beside the values); hit rate 1.6% among 350,000; AID 720706;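 active = significant combined selectivity score with lowered wild-type GFP, culture density cut under 30%, mutant RFP and density less affected; inactive = any of these conditions unmet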
INS-1E GSIS act: GLuc luminescence reporter in INS-1E cells, primary screen for activators of glucose-dependent secretion of insulin; INS-1E GLuc reporter insulin secretion, 2-3 h; hit rate 0.61% among 370,000; activation, % at 16.6 µM;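 active = lowest replicate activation of at least 40%, so every replicate reaches that level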
RAD54 branch: blocks human RAD54 Holliday junction branch migration; inhibition, % at 10.4 µM; AID 602329; FAM/BHQ fluorescence; hit rate 0.14% among 360,000; Q92698;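 active = mean normalized replicate activity at least 40 and at least half of replicates scoring 40 or more; inconclusive = only one of the two criteria met; inactive = mean below 40 and under half of replicates reaching 40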;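 also: inhibitors cause a drop in the FAM fluorescence signal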
Target sequence (Q92698 whole entry, looked up): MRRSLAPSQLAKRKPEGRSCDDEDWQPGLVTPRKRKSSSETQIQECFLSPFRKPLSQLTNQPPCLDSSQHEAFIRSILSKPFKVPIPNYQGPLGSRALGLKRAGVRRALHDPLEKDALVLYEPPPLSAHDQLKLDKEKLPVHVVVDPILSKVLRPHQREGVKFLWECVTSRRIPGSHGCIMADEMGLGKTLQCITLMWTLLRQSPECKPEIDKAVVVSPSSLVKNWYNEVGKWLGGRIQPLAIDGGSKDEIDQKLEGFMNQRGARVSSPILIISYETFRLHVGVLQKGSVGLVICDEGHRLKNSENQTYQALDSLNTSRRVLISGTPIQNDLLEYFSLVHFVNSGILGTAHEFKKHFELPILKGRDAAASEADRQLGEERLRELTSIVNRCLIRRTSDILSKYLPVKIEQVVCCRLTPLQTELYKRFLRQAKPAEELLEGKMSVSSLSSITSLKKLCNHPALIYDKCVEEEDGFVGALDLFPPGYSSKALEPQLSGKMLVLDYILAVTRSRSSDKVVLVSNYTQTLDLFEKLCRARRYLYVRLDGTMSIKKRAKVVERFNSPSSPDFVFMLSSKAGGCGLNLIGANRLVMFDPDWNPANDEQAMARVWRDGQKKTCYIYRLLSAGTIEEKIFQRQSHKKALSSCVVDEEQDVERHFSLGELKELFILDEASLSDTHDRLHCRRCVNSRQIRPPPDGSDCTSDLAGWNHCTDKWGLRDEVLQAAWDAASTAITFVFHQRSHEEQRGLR
RAD52 anneal inh: inhibitors of human RAD52 DNA annealing; recombinant RAD52 DNA annealing, FRET fluorescence; hit rate 0.46% among 360,000; inhibition, % at 18.7 µM;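 active = every replicate showing at least 50% inhibition; inconclusive = mean inhibition at least 50% but not in every replicate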
AID977621: growth inhibition of wild-type GFP E. coli, dose response, H69 mutant RFP, cherry-pick | shares compounds with Ecoli rRNA inh | E. coli wild-type GFP strain growth, fluorescence, 24 h | activity change, negative = inhibition at 50 µM | 1,900 tested, under 10 active | AID 977621;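 active = Wild-type ribosome reporter drop at least double the humanized mutant ribosome reporter drop, growth loss under a set limit; inconclusive = no clear call, values can overlap the other calls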;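 also: wild-type GFP and H69 mutant RFP strains grown together 50/50 in each well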
AID977628: growth of wild-type and h24-humanized E. coli strains – h24 mutant RFP vs wild-type GFP, cherry-pick, dose response | shares compounds with Ecoli rRNA inh | E. coli WT GFP strain growth, fluorescence, 24 h | activity change, negative = inhibition at 50 µM | 1,900 tested, under 10 active;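 active = compound lowering the normal-ribosome reporter at least twice as much as the humanized-ribosome reporter, growth loss under a set limit; inconclusive = no clear call, values can overlap the other calls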;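 also: wild-type GFP and h24 humanized RFP strains co-cultured 1 to 1 per well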
A number is an active result; . = inactive; ? = inconclusive; / = no result given. A selection: hits, their analogues and other compounds. The true share with any hit is near 2.6%.

SMILES | MLL AF4-AF9 inh | E-sel inducer | Ecoli rRNA inh | INS-1E GSIS act | RAD54 branch | RAD52 anneal inh | AID977621 | AID977628
O=C(COc1ccccc1Cl)Nc1nc(-c2ccncc2)cs1 | . | . | -20 | . | . | . | . | .
CN(CCCS(=O)(=O)[O-])c1ccc(/C=C/c2ccc3ccccc3[n+]2C)cc1 | . | . | . | . | . | . | / | /
COc1ccc2c3c([nH]c2c1)[C@@H](CO)N(C(=O)c1ccccc1)CC31CN(C(=O)NC(C)C)C1 | . | . | . | . | / | . | / | /
CCOC(=O)c1ccc(-c2ccc(C=O)o2)cc1 | . | . | . | / | / | . | / | /
Brc1ccc(-c2nc3c4ccccc4ccn3c2Cc2ccccc2)cc1 | . | . | -21.9 | . | / | . | . | .
C[C@H](CO)N1C[C@H](C)[C@@H](CN(C)CC2CCCC2)Oc2cc(C#CC(C)(C)O)ccc2S1(=O)=O | . | . | . | . | . | . | / | /
C[C@@H]1CN([C@@H](C)CO)C(=O)c2cc(NC(=O)Nc3cccc4ccccc34)ccc2O[C@H]1CN(C)Cc1ccc(-c2ccccc2)cc1 | . | . | . | . | . | . | / | /
CC(C)(C)c1ccc(OCCCCCCN2CCNCC2)cc1 | . | / | . | . | . | . | / | /
O=C(O)c1ccccc1-c1ccccc1C(=O)Nc1ccc2c(c1)CCC2 | . | . | -21 | . | . | . | . | /
CCCCn1c(N)c(S(=O)(=O)c2ccc(C)cc2)c2nc3ccccc3nc21 | . | . | . | . | . | . | / | /
O=C(Nc1ccc(C(F)(F)F)cc1)C1CCN(c2cnccn2)CC1 | . | / | -31 | . | . | . | . | .
COc1ccc(C2CC(c3cccs3)=Nc3ccccc3S2)cc1 (stereo unspecified) | . | / | -26 | . | . | . | . | ?
COc1cccc(-c2ccc3c(c2)[C@@H]2[C@@H](CCN2S(=O)(=O)c2ccccc2F)[C@H](CO)N3)c1 | . | . | . | . | . | . | / | /
COc1ccc(/C=N/NC(=O)c2nnn(-c3nonc3N)c2-c2cccs2)cc1OC | . | / | . | . | . | . | / | /
COc1ccc(Br)c(-c2nc(CS(=O)(=O)c3ccc(F)cc3)no2)c1 | . | / | -26.6 | . | / | . | / | .
CN(C)CCN(C(=O)c1cc(Cl)sc1Cl)c1nc2ccc(F)cc2s1 | . | / | . | . | . | . | / | /
COc1cccc(CN2[C@H](CO)[C@@H](c3ccccc3)C23CN(Cc2ccccc2)C3)c1 | / | / | . | . | / | / | / | /
CC(C)Cc1nnc(NC(=O)c2ccc3c(=O)n4c(nc3c2)CCC4)s1 | . | / | -21.1 | . | . | . | . | .
Cc1noc(C)c1S(=O)(=O)Nc1ccc2c(c1)CC(=O)N([C@H](C)CO)C[C@@H](C)[C@@H](CN(C)S(=O)(=O)c1ccc(Cl)cc1)O2 | . | . | . | . | . | . | / | /
CCNC(=O)[C@@H]1[C@@H](CO)[C@@H]2Cn3c(cccc3=O)[C@@H]2N1C(=O)C1CCCC1 | . | . | . | . | . | . | / | /
O=C(Nc1cc(F)ccc1F)N[C@@H]1CC[C@@H](CCn2cc(C3CC3)nn2)O[C@H]1CO | . | . | . | . | . | . | / | /
CCCOc1ccc(/C=C/C(=O)O)cc1OC | . | / | . | . | . | . | / | /
COc1ccc(C(=O)Nc2cccc3ccccc23)cc1 | . | . | -19 | . | . | . | . | .
CCOc1cc(/C=C(\CC(=O)O)c2nc3ccccc3s2)ccc1OC | . | . | -21 | 51 | / | . | . | .
COc1ccc(CCN2C(=O)CC(Cc3ccc(Br)cc3)C2=O)cc1OC (stereo unspecified) | / | / | / | . | / | / | / | /
SMILES | MLL AF4-AF9 inh | E-sel inducer | Ecoli rRNA inh | INS-1E GSIS act | RAD54 branch | RAD52 anneal inh | AID977621 | AID977628
N#Cc1c(-c2ccccc2)nc(SCC(=O)Nc2ccccc2)[nH]c1=O | / | . | / | . | . | / | / | /
O=C(Cn1cc(COc2c(F)c(F)cc(F)c2F)nn1)c1ccc(O)cc1 | . | . | -18.2 | . | . | . | ? | /
CO[C@H]1CN(C)C(=O)c2cc(NC(=O)C3CCC3)ccc2OC[C@H](C)NC[C@H]1C | . | . | . | . | . | . | / | /
COC(=O)c1ccc(C(=O)Nc2ccc3nc(-c4ccncc4)[nH]c3c2)cc1 | . | . | -28 | . | . | . | . | .
C[C@@H]1CN([C@@H](C)CO)C(=O)c2cc(C3=CCCCC3)cnc2O[C@@H]1CN(C)C(=O)c1ccccn1 | . | . | . | . | . | . | / | /
C[C@@H]1CN([C@@H](C)CO)C(=O)CCCn2nncc2CO[C@H]1CN(C)C(=O)Nc1cccc(C(F)(F)F)c1 | . | . | -17.3 | . | . | . | / | ?
C[C@H](CO)N1C[C@H](C)[C@@H](CN(C)Cc2ccc(Cl)c(Cl)c2)Oc2ccc(NC(=O)C3CCCCC3)cc2CC1=O | . | . | . | . | . | . | / | /
COC(=O)c1cc2ccccc2n1S(=O)(=O)c1ccccc1 | . | . | -32 | . | . | . | . | .
COC(=O)c1cc(C(=O)Cc2ccccc2)c[nH]1 | . | . | -21.9 | . | / | . | . | /
O=C(Nc1ncccn1)c1ccc([N+](=O)[O-])o1 | . | / | -18 | . | / | . | . | ?
Cc1cc([N+](=O)[O-])nn1CC(=O)Nc1cc(F)ccc1F | . | . | -18.2 | . | / | . | . | ?
COc1ccc(NC(=O)Nc2ccc3c(c2)OC[C@H](C)NC[C@@H](C)[C@@H](OC)CN(C)C3=O)cc1 | . | . | . | . | . | . | / | /
COc1ccc(OCC(O)CNS(=O)(=O)c2cccc(Cl)c2)cc1 (stereo unspecified) | . | / | -21 | . | . | . | . | .
COc1ccc(OC)c(NC(=O)c2c3c(nc4ccccc24)CCC3)c1 | . | / | -22 | . | . | . | / | ?
C[C@H](O)C#Cc1ccc2c(c1)O[C@H](CN(C)C(=O)CC1CC1)[C@@H](C)CN([C@H](C)CO)S2(=O)=O | . | . | . | . | . | . | / | /
O=C(Nc1ccc2nc(-c3ccccc3)[nH]c2c1)c1cccs1 | . | / | -32 | . | . | . | . | /
c1coc(CSc2ncnc3c2oc2ccccc23)c1 | . | / | -23 | / | . | . | . | .
CO[C@@H]1CN(C)C(=O)c2ccc(NC(=O)c3nc4ccccc4s3)cc2OC[C@@H](C)N(Cc2ccncc2)C[C@@H]1C | . | . | -25 | . | . | . | / | ?
COc1ccccc1NC(=O)N[C@@H]1CC[C@@H](CCn2cc(-c3ccccc3)nn2)O[C@@H]1CO | . | . | . | . | . | . | / | /
CC1CCN(C(=O)COC(=O)c2ccccc2NC(=O)c2ccco2)CC1 | . | / | -31.7 | . | / | . | . | .
OCCNc1nc(Nc2ccccc2Oc2ccccc2)nc(N2CCCC2)n1 | . | . | . | / | . | . | / | /
Cc1sc(C(=O)Nc2ccc3ccccc3c2)cc1CC(=O)O | . | / | -31 | . | . | . | / | .
CC(C)c1c(C(=O)N/N=C/c2cccs2)nnn1-c1nonc1N | . | / | . | . | . | . | / | /

Bioassay records as filed in PubChem BioAssay.
